LEDGF integ inh = blocks HIV-1 LEDGF/p75-dependent DNA integration; TR-FRET IN-LEDGF/p75 DNA integration, Eu/Cy5; inhibition, % at 3.7 µM; actives 0.64% (n = 370,000);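 active = inhibition above the screen-wide mean plus 3 SD, cut at about 13% in these data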;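 also: signal is the Cy5 over europium emission ratio at 671 and 618 nm; 0% = plate median of compound wells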
TDP2 absorb = TDP2 (human) inhibition, absorbance primary screen; O95551; recombinant TDP2, T5PNP hydrolysis, p-nitrophenol absorbance 415 nm; inhibition, % at 12.8 µM; actives 0.34% (n = 370,000); AID 720702;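 active = inhibition above the mean of all tested compounds plus 3 SD, set per campaign, cut at about 25% in these data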;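 also: 0% = DMSO with enzyme and 100% = buffer with substrate but no TDP2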
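Incubation: 2 h at 37 °C; Test system: recombinant human TDP2; Quantity: enzyme 120 nM; Read-out basis: percent inhibition; Medium: 50 mM Tris-HCl pH 7.5 with Mg2+, KCl, DTT, BSA; Repeats: single replicate; Compound: 12.8 µM single point, 1% DMSO; Signal: epi absorbance; Reagent: 5 mM T5PNP chromogenic substrate; Benchmarks: no-enzyme high, DMSO-plus-enzyme low.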
MBD2 DNA inh = MBD2-methylated oligo binding inhibition; actives 0.31% (n = 370,000); AID 686964; TR-FRET, MBD2 binding to methylated oligonucleotide; inhibition, % at 4.4 µM; in the data active = inhibition above about 13%
UHRF1 MBD2 ctr = human UHRF1 methylated DNA binding inhibitors | UHRF1 binding to methylated oligo, TR-FRET | AID 687016 | inhibition, % at 4.4 µM | actives 0.75% (n = 370,000); in the data active = inhibition above about 21%;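 also: UHRF1 SRA domain binding a hemimethylated CpG hairpin DNA probe; 0% = median of test compound wells and 100% = reference inhibitor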
NSD2 HMT inh = inhibitors of human histone methyltransferase NSD2; actives 0.54% (n = 310,000); AID 743445; inhibition, % at 12.5 µM; NSD2 peptide methylation, AlphaScreen, 120 min; O96028; in the data active = inhibition above about 50%
Casp6 inh = inhibitors of human caspase-6. AID 686996. P55212. purified caspase-6, Z-VEID-R110 cleavage fluorescence. inhibition, % at 12.5 µM. actives 0.53% (n = 350,000);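 active = mean inhibition across replicates at least about 35%, with every replicate also reaching that limit, limit read from the data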;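 also: 0% = median of neutral control wells and 100% = no fluorescence left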
Starred values were filed as active, the others as inactive; nt = not tested or not shown. A selection: hits, their analogues and other compounds. The true share with any hit is near 1.8%.

SMILES | LEDGF integ inh | TDP2 absorb | MBD2 DNA inh | UHRF1 MBD2 ctr | NSD2 HMT inh | Casp6 inh
O=C(O)c1ccccc1NS(=O)(=O)c1ccc(NN=Cc2ccccc2F)c([N+](=O)[O-])c1 | -0.1 | 2.8 | -8.5 | 33.1* | 2.9 | 41.1*
C[C@@H]1CN([C@@H](C)CO)C(=O)c2cc(NS(=O)(=O)c3ccccc3)ccc2O[C@@H](C)CCCCO[C@@H]1CN(C)C(=O)Nc1ccc2c(c1)OCO2 | nt | nt | nt | nt | nt | 4.4
COc1ccc(C2=NO[C@@H]3C(=O)N(c4ccc5c(c4)OCCO5)C(=O)[C@H]23)cc1OC | 0.2 | 5.7 | -0.3 | -0.7 | -1.2 | nt
Cc1cc(C)c(NC(=O)COC(=O)c2ccc([N+](=O)[O-])s2)c(C)c1 | 1.5 | -8.1 | -4.2 | -2.2 | -1.1 | nt
Cc1ccc(N=Cc2cc3c(cc2[N+](=O)[O-])OCO3)cc1[N+](=O)[O-] | 14.7* | 4.3 | 4.0 | 8.7 | -0.8 | 1.2
C[C@H]1CCCCO[C@@H](CN(C)C(=O)Nc2ccc(C(F)(F)F)cc2)[C@@H](C)CN([C@@H](C)CO)C(=O)c2cc(NC(=O)c3ccncc3)ccc2O1 | nt | nt | nt | nt | nt | -0.5
COCC(=O)N(C)C[C@@H]1Oc2ncc(C#Cc3ccc(OC)cc3)cc2C(=O)N([C@H](C)CO)C[C@@H]1C | nt | nt | nt | nt | nt | 0.5
COc1ccc(OC)c(Nc2nnc(C)c(=O)[nH]2)c1 | -4.5 | -5.5 | 0.9 | 3.0 | -1.7 | 1.0
O=C(NCCN1C(=O)S/C(=C\c2ccc(Cl)cc2Cl)C1=O)C1=COCCO1 | -1.6 | -8.5 | -2.0 | -1.4 | 1.8 | 38.6*
O=C(CCl)NC(Cc1c[nH]c2ccc(OCc3ccccc3)cc12)C(=O)O (centres undefined) | 0.9 | 8.6 | -2.9 | 0.1 | 14.7 | 36.0*
COc1ccc(S(=O)(=O)N(C)C[C@@H]2OCCCC[C@@H](C)Oc3ccc(NC(=O)Nc4cccc5ccccc45)cc3C(=O)N([C@@H](C)CO)C[C@@H]2C)cc1 | nt | nt | nt | nt | nt | 0.3
CN1CC2([N+](=O)[O-])CC=C(OCCO)C([N+](=O)[O-])(C1)C2 (centres undefined) | -5.8 | -1.5 | -2.3 | 3.1 | -2.2 | 39.1*
CC(=O)N1N=C(c2ccco2)CC1c1ccc(Cl)o1 (centres undefined) | 11.4 | -0.4 | 6.5 | 32.9* | 1.5 | 5.3
Cc1c(NC(=O)/C(C#N)=C/c2ccc(-c3ccc(Cl)cc3)o2)c(=O)n(-c2ccccc2)n1C | 0.0 | 12.6 | 7.5 | 21.7* | 2.1 | nt
Cc1ccc(S(=O)(=O)N(C)C[C@@H]2Oc3ncc(C#CCC(C)C)cc3C(=O)N([C@H](C)CO)C[C@H]2C)cc1 | -4.8 | 1.6 | 8.5 | 22.8* | nt | 5.8
Cc1cc(C)c(-c2cc(NC(=O)COC(=O)c3ccc(NC(=O)CC#N)cc3)n(-c3ccccc3)n2)cc1C | -1.3 | -7.8 | 11.1 | 25.6* | -1.5 | -2.8
COc1ccc(OC)c(N/C(=N/c2nc(C)cc(C)n2)NC(C)=O)c1 | 0.8 | -11.6 | -1.2 | 1.7 | 3.3 | 52.7*
Cc1noc(C)c1S(=O)(=O)Nc1ccc2c(c1)C(=O)N([C@@H](C)CO)C[C@@H](C)[C@@H](CN(C)Cc1ccc3c(c1)OCO3)O2 | nt | nt | nt | nt | nt | -1.9
COc1cc(C(=O)OC2CCCCC2=O)cc(OC)c1C (centres undefined) | -4.4 | -7.0 | 7.1 | 22.6* | 15.5 | nt
C[C@H]1CN([C@@H](C)CO)S(=O)(=O)c2ccc(-c3ccccc3)cc2O[C@H]1CN(C)Cc1ccccn1 | nt | nt | nt | nt | nt | -1.6
CC(CN1CCCCC1)C(=O)NN (centres undefined) | 2.5 | -1.8 | 4.0 | 21.2* | -1.8 | -29.1
O=C(NCCCN1CCCC1)c1ccc2c(c1)N(Cc1cccc(Cl)c1)C(=O)c1ccccc1S2(=O)=O | -0.3 | 5.2 | 0.0 | 0.1 | 11.2 | 65.0*
CSc1ccccc1OCc1cc(C(=O)N2CCc3c(Cl)cccc3C2)no1 | -3.0 | 16.8 | 0.7 | -1.0 | -4.8 | 64.3*
CC(C)C[C@@H](CNCC(=O)[C@H](Cc1c[nH]c2ccccc12)NC(=O)c1[nH]cnc1C(=O)N[C@@H](C)CN)NC(=O)c1nc[nH]c1C(=O)N[C@@H](C)C(=O)O | 0.8 | 8.1 | 8.1 | 22.1* | nt | 4.2
Cc1cc(C)nc(NS(=O)(=O)c2ccc(NC(=O)c3ccc(S(=O)(=O)N4CC(C)OC(C)C4)cc3)cc2)n1 (centres undefined) | -3.5 | -1.0 | 7.9 | 6.6 | -1.6 | nt
SMILES | LEDGF integ inh | TDP2 absorb | MBD2 DNA inh | UHRF1 MBD2 ctr | NSD2 HMT inh | Casp6 inh
CC(CO)NS(=O)(=O)c1cc(Cl)ccc1F (centres undefined) | -4.1 | 5.0 | 12.3 | 25.5* | nt | 0.2
O=C1Nc2ccccc2CCc2ccccc21 | 0.2 | 10.9 | 1.1 | 2.1 | 24.2 | -0.4
O=C(Nc1ccc(F)cc1)N1CCN(C(=O)C2CCCO2)CC1 (centres undefined) | -9.1 | -12.3 | 8.5 | 4.0 | -0.2 | 82.2*
CC(C)c1cn(CC[C@@H]2CC[C@H](NS(=O)(=O)c3ccc(Cl)cc3)[C@H](CO)O2)nn1 | nt | nt | nt | nt | nt | -1.6
C[C@@H]1CN([C@H](C)CO)S(=O)(=O)c2ccc(C#Cc3ccccc3F)cc2O[C@@H]1CN(C)C | nt | nt | nt | nt | nt | -0.8
C[C@H]1CN([C@@H](C)CO)C(=O)c2cc(/C=C/c3ccccc3)cnc2O[C@H]1CN(C)C(=O)c1ccccc1 | nt | nt | nt | nt | nt | -0.2
S=C(NCCc1ccccc1)N1CCCC1 | 3.8 | -0.5 | 1.5 | 27.1* | -2.8 | 0.8
COc1ccc(Nc2nc(=O)c3cc([N+](=O)[O-])ccc3s2)cc1 | -1.3 | 11.0 | 7.2 | 24.9* | 1.1 | 5.4
CCNS(=O)(=O)c1ccc(NC(=O)Nc2ccccc2OC)cc1 | 6.3 | 1.1 | 5.5 | 23.2* | 2.4 | nt
CC(C)C[C@@H](CNCC(=O)[C@H](Cc1c[nH]c2ccccc12)NC(=O)c1[nH]cnc1C(=O)N[C@@H](C)CN)NC(=O)c1nc[nH]c1C(=O)N[C@@H](CC(=O)O)C(=O)O | -1.2 | 7.9 | 5.2 | 19.8 | nt | 12.2
C[C@H](CO)N1C[C@H](C)[C@H](CN(C)CC2CCCCC2)OCCCC[C@H](C)Oc2ccc(NS(=O)(=O)c3cn(C)cn3)cc2C1=O | nt | nt | nt | nt | nt | -1.9
Cc1ccc(S(=O)(=O)Nc2cncnc2NS(=O)(=O)c2ccc(C)cc2)cc1 | -1.0 | -10.4 | 5.6 | 42.4* | -6.8 | -0.1
CCc1ccc(CN(Cc2cccnc2)C(=O)/C=C/c2ccc(OC)cc2)cc1 | 3.9 | -11.1 | 7.7 | -0.5 | 5.1 | 98.2*
N#Cc1c(NC(=O)c2ccco2)sc2c1CCC2 | 4.2 | 17.4 | 5.7 | 10.2 | 7.1 | 48.1*
Cc1cccc(N=O)n1 | 1.5 | -3.7 | -4.0 | -2.8 | nt | 4.7
Cc1cc(C)cc(CC(=O)N2CCC2(C)C(=O)NS(=O)(=O)c2cccc(F)c2)c1 (centres undefined) | -4.3 | -1.0 | -1.4 | 21.2* | 2.6 | -1.6
CCCOC(=O)CCCCCCCCC(O)CN1CCCCC1 (centres undefined) | 0.9 | -5.2 | 10.6 | 23.2* | 0.4 | -2.5
CCOC(=O)CSc1nc2sc(C)c(C)c2c(=O)n1C | 0.2 | 0.3 | 2.3 | 1.2 | -0.7 | nt
Cc1ccc(-n2nc(C)cc2NC(=O)CC#N)cc1 | 4.9 | -8.5 | -0.9 | 2.0 | 2.5 | 0.6

Source: PubChem BioAssay
